Assays:
[1] = Half life in mouse liver microsomes at 1.25 uM preincubated for 5 mins followed by NADPH generating system addition and measured for 120 mins by LC-MS/MS analysis; format: ADME, Microsome
How it was run: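 Mouse liver microsomes (1.25 mg/mL protein) in 100 mM phosphate pH 7.4 with 1.25 µM compound, preincubated 5 min at 37 °C. Reaction started with NADPH-generating system (1 mM NADP, 10 mM MgCl2, 10 mM G6P, 0.5 U/mL G6PDH). Sampled at 0–120 min, quenched with MeOH/ACN 1:1, analysed by LC-MS/MS.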

[2] = target: T1, Nucleotide-binding oligomerization domain-containing protein 1 (Homo sapiens, UniProt Q9Y239); test: Antagonist activity at NOD1 in HEK-Blue hNOD1 cells assessed as inhibition of C12-iE-DAP-induced NFkappaB activation-mediated SEAP release preincubated for 3 hrs followed by C12-iE-DAP addition and measured after 20 hrs by spectrophotometric method; format: cell-based
T1 sequence (Q9Y239 whole entry): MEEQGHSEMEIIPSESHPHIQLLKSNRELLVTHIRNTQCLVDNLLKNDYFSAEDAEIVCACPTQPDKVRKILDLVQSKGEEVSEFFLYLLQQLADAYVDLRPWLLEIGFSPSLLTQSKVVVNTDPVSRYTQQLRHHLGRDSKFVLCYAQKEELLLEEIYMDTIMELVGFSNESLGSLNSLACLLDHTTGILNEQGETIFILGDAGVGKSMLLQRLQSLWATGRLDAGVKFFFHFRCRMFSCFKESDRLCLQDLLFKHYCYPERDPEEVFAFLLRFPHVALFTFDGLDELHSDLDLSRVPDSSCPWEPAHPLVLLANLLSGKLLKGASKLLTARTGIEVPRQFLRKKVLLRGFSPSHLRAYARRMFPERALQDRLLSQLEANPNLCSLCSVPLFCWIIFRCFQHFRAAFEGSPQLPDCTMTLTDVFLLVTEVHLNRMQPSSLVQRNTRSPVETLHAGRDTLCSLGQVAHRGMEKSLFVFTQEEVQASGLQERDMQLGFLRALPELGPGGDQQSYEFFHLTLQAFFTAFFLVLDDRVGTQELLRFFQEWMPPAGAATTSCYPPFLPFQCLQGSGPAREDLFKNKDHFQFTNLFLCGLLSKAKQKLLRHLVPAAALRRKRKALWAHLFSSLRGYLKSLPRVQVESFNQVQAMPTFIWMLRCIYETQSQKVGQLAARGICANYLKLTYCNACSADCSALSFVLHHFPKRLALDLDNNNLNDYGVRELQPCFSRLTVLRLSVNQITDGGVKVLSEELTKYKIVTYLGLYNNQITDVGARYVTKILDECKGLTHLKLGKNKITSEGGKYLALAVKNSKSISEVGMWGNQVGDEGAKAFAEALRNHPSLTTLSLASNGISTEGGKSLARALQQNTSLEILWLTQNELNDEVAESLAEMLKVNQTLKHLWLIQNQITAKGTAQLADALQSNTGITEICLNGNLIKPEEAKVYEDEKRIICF

[3] = target: T2, Nucleotide-binding oligomerization domain-containing protein 1 (Homo sapiens) (UniProt Q9Y239); test: Antagonist activity at NOD1 in HEK-Blue hNOD1 cells assessed as inhibition of C12-iE-DAP-induced NFkappaB activation-mediated SEAP release at 5 uM preincubated for 3 hrs followed by C12-iE-DAP addition and measured after 20 hrs by spectrophotometric method relative to control; format: cell-based; settings: time 23.0 hrs
T2 sequence (whole entry): T1 sequence (Q9Y239 whole entry)

[4] = target: T3, Nucleotide-binding oligomerization domain-containing protein 2 (Homo sapiens, UniProt Q9HC29); test: Antagonist activity at NOD2 in HEK-Blue hNOD2 cells assessed as inhibition of MDP-induced NFkappaB activation-mediated SEAP release at 5 uM preincubated for 3 hrs followed by MDP addition and measured after 20 hrs by spectrophotometric method relative to control; format: cell-based; settings: time 23.0 hrs
[5] = target: T3, Nucleotide-binding oligomerization domain-containing protein 2; test: Antagonist activity at NOD2 in HEK-Blue hNOD2 cells assessed as inhibition of MDP-induced NFkappaB activation-mediated SEAP release preincubated for 3 hrs followed by MDP addition and measured after 20 hrs by spectrophotometric method; format: cell-based
How it was run: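 HEK-Blue hNOD2 cells preincubated 3 h with a range of concentrations, then MDP 100 ng/mL for 20 h. SEAP quantified. SRB assay run to exclude cytotoxicity. IC50 by nonlinear semi-logarithmic fit, mean ± SD, n = 3.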

[6] = target: T3, Nucleotide-binding oligomerization domain-containing protein 2; test: Antagonist activity at recombinant human NOD2 expressed in HEK293 cells assessed as inhibition of MDP-induced IL8 release measured after 24 hrs by HTRF assay; format: cell-based

T3 sequence (Q9HC29 whole entry, the tested form may be a part): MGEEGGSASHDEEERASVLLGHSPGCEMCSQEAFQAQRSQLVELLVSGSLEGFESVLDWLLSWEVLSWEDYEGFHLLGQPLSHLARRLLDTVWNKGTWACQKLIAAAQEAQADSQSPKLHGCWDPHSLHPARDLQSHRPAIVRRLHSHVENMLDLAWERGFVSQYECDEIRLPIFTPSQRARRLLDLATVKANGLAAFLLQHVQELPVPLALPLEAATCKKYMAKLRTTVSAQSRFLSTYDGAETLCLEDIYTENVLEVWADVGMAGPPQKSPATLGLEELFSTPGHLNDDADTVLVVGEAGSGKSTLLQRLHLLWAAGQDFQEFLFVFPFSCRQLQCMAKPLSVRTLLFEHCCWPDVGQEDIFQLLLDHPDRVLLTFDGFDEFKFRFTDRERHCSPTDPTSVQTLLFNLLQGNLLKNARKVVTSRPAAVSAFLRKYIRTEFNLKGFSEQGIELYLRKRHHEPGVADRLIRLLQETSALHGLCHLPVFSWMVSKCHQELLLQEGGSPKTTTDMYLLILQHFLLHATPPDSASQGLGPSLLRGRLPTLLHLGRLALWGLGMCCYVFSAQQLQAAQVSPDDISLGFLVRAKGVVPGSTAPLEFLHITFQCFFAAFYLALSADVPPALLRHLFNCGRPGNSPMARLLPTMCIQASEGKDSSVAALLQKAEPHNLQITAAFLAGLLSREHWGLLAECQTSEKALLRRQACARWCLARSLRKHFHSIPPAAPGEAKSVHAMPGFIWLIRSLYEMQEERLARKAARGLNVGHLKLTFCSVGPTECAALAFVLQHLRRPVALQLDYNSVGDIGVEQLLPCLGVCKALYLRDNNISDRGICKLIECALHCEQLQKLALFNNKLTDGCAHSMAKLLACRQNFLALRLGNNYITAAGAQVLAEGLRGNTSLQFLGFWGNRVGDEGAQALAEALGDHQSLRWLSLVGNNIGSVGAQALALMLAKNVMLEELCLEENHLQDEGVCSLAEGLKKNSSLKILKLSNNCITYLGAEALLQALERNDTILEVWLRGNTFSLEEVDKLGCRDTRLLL

| inhibition [3] | SMILES | IC50 [2] | inhibition ([3]; filed as antagonist) | also measured |
| --- | --- | --- | --- | --- |
| – | O=C(NCCOCc1ccc(C(F)(F)F)cc1)c1cc2nc[nH]c(=O)c2cc1-c1cccc(Cl)c1 | 1340 nM | 64.4% | half-life at 1.25 µM [1]: 22.9 min |
| – | CN(C)c1cccc(Oc2cc3c(=O)n(CC(=O)N4CCCCC4)cnc3cc2NC(=O)COCc2ccc(C(F)(F)F)cc2)c1 | 260 nM | 87.5% | inhibition ([4]; filed as antagonist): 92.4%; IC50 [5]: 1750 nM |
| – | CN(C)c1cccc(Oc2cc3c(=O)n(CC(=O)N4CCCC(F)(F)C4)cnc3cc2NC(=O)COCc2ccc(C(F)(F)F)cc2)c1 | 140 nM | 90.4% | inhibition ([4]; filed as antagonist): 94.2%; IC50 [5]: 660 nM |
| – | O=C(NCCCOc1ccc(C(F)(F)F)cc1)c1cc2ncn(CC(=O)N3CCCCC3)c(=O)c2cc1-c1cccc(Cl)c1 | 800 nM | 93.2% | half-life at 1.25 µM [1]: 15.6 min; IC50 [5]: 800 nM |
| – | O=C(CCCOc1ccc(C(F)(F)F)cc1)Nc1cc2nc[nH]c(=O)c2cc1Oc1cccc(N2CCOCC2)c1 | 2480 nM | 65.4% | half-life at 1.25 µM [1]: 10.1 min |
| – | O=C(NCCOCc1ccc(C(F)(F)F)cc1)c1cc2nc[nH]c(=O)c2cc1-c1cccc(C(F)(F)F)c1 | 4390 nM | 72.4% | – |
| – | COC(=O)Cn1cnc2cc(NC(=O)COCc3ccc(C#N)cc3)c(Oc3cccc(N(C)C)c3)cc2c1=O | – | 55.7% | inhibition ([4]; filed as antagonist): 58.7% |
| 19.4% | CN(C)c1cccc(Oc2cc3c(=O)[nH]cnc3cc2NC(=O)c2ccc(C#N)cc2)c1 | – | – | inhibition [4]: 13.1% |
| – | O=C(NCCCOc1ccc(C(F)(F)F)cc1)c1cc2nc[nH]c(=O)c2cc1-c1cccc(Cl)c1 | 840 nM | 90% | IC50 [5]: 840 nM |
| -0.98% | COC(=O)Cn1cnc2cc(C(=O)NCCCc3ccccc3)c(-c3cccc(F)c3)cc2c1=O | – | – | – |
| – | COC(=O)Cn1cnc2cc(NC(=O)COCc3ccc(C(F)(F)F)cc3)c(Oc3ccccc3N(C)C)cc2c1=O | 1650 nM | 87.9% | – |
| – | CN(C)c1cccc(Oc2cc3c(=O)n(CC(=O)N4CCC(F)CC4)cnc3cc2NC(=O)COCc2ccc(C(F)(F)F)cc2)c1 | 210 nM | 89.1% | inhibition ([4]; filed as antagonist): 94.3%; IC50 [5]: 1110 nM |
| – | CN(C)c1cccc(Oc2cc3c(=O)[nH]cnc3cc2NC(=O)COCc2ccc(C(F)(F)F)cc2)c1 | – | 50.4% | inhibition ([4]; filed as antagonist): 54%; IC50 [5]: 800 nM |
| – | O=C(NCCCc1ccc(Cl)cc1)c1cc2nc[nH]c(=O)c2cc1-c1cccc(Cl)c1 | – | 41.5% | – |
| -1.81% | O=C(NCCCc1ccccc1)c1cc2nc[nH]c(=O)c2cc1-c1cccc(F)c1 | – | – | – |
| – | COC(=O)Cn1cnc2cc(C(=O)NCCCc3ccc(Cl)cc3)c(-c3cccc(Cl)c3)cc2c1=O | 1640 nM | 58.2% | – |
| 28.2% | COC(=O)Cn1cnc2cc(NC(=O)CCCOc3ccc(C(F)(F)F)cc3)c(Oc3ccccc3)cc2c1=O | – | – | – |
| – | CCc1ccc(S(=O)(=O)Nc2cc(-n3c(C)nc4ccccc4c3=O)ccc2F)s1 | – | – | IC50 [6]: > 50 µM |
| 33.4% | COC(=O)Cn1cnc2cc(NC(=O)COCc3ccc(F)cc3)c(Oc3cccc(N(C)C)c3)cc2c1=O | – | – | inhibition ([4]; filed as antagonist): 42.5% |
| – | CN(C)c1cccc(Oc2cc3c(=O)[nH]cnc3cc2NC(=O)CCCOc2ccc(C(F)(F)F)cc2)c1 | 5640 nM | 59.1% | inhibition ([4]; filed as antagonist): 58.5%; IC50 [5]: 4770 nM |
| 22% | O=C(O)Cn1cnc2cc(C(=O)NCCCOc3ccc(C(F)(F)F)cc3)c(-c3cccc(Cl)c3)cc2c1=O | – | – | half-life at 1.25 µM [1]: 22.9 min |
| – | O=C(NCCOCc1ccc(C(F)(F)F)cc1)c1cc2nc[nH]c(=O)c2cc1-c1cccc(F)c1 | 4110 nM | 56.1% | – |
| 33.5% | COC(=O)Cn1cnc2cc(NC(=O)CCCOc3ccc(F)cc3)c(Oc3cccc(N(C)C)c3)cc2c1=O | – | – | – |

| inhibition [3] | SMILES | IC50 [2] | inhibition ([3]; filed as antagonist) | also measured |
| --- | --- | --- | --- | --- |
| 35% | O=C(NCCCc1ccc(Cl)cc1)c1cc2nc[nH]c(=O)c2cc1-c1cccc(C(F)(F)F)c1 | – | – | – |
| – | COC(=O)Cn1cnc2cc(NC(=O)COCc3ccc(Cl)cc3)c(Oc3cccc(N(C)C)c3)cc2c1=O | 4310 nM | 69% | – |
| 6.6% | O=C(NCCCc1ccccc1)c1cc2nc[nH]c(=O)c2cc1-c1cccc(Cl)c1 | – | – | – |
| – | O=C(NCCCc1ccc(Cl)cc1)c1cc2nc[nH]c(=O)c2cc1-c1cccc(F)c1 | – | 43.5% | – |
| – | O=C(COCc1ccc(C(F)(F)F)cc1)Nc1cc2ncn(CC(=O)N3CCCC(F)(F)C3)c(=O)c2cc1Oc1cccc(N2CCOCC2)c1 | 540 nM | 88.2% | half-life at 1.25 µM [1]: 12.9 min; IC50 [5]: 500 nM |
| – | COC(=O)Cn1cnc2cc(NC(=O)COCc3ccc(C(F)(F)F)cc3)c(Oc3cccc(N(C)C)c3)cc2c1=O | 1150 nM | 85.4% | inhibition ([4]; filed as antagonist): 76.9%; IC50 [5]: 990 nM |
| – | COC(=O)Cn1cnc2cc(C(=O)NCCOCc3ccc(C(F)(F)F)cc3)c(-c3cccc(Cl)c3)cc2c1=O | 1120 nM | 82.4% | – |
| – | COC(=O)Cn1cnc2cc(C(=O)NCCOCc3ccc(C(F)(F)F)cc3)c(-c3cccc(F)c3)cc2c1=O | 3460 nM | 64% | – |
| – | COC(=O)Cn1cnc2cc(C(=O)NCCCc3ccc(Cl)cc3)c(-c3cccc(F)c3)cc2c1=O | 3240 nM | 65.3% | – |
| – | COC(=O)Cn1cnc2cc(NC(=O)CCCOc3ccc(C(F)(F)F)cc3)c(Oc3cccc(N4CCOCC4)c3)cc2c1=O | 1380 nM | 91.2% | half-life at 1.25 µM [1]: 9.6 min |
| – | COC(=O)Cn1cnc2cc(NC(=O)CCCOc3ccc(C(F)(F)F)cc3)c(Oc3ccc(N(C)C)cc3)cc2c1=O | 3870 nM | 68.4% | – |
| – | COC(=O)Cn1cnc2cc(NC(=O)CCCOc3ccc(C(F)(F)F)cc3)c(Oc3cccc(N(C)C)c3)cc2c1=O | 2650 nM | 70.9% | – |
| – | COC(=O)Cn1cnc2cc(C(=O)NCCCOc3ccc(C(F)(F)F)cc3)c(-c3cccc(Cl)c3)cc2c1=O | 890 nM | 89.6% | IC50 [5]: 1000 nM |
| – | CN(C)c1cccc(Oc2cc3c(=O)n(CC(=O)N4CCC(F)(F)CC4)cnc3cc2NC(=O)COCc2ccc(C(F)(F)F)cc2)c1 | 270 nM | 82% | inhibition ([4]; filed as antagonist): 87%; IC50 [5]: 1180 nM |
| – | COC(=O)Cn1cnc2cc(NC(=O)COCc3ccc(C(F)(F)F)cc3)c(Oc3cccc(N4CCOCC4)c3)cc2c1=O | 650 nM | 88.9% | IC50 [5]: 550 nM |
| 13.1% | COC(=O)Cn1cnc2cc(NC(=O)c3ccc(C#N)cc3)c(Oc3cccc(N(C)C)c3)cc2c1=O | – | – | – |
| – | COC(=O)Cn1cnc2cc(NC(=O)CCCOc3ccc(C#N)cc3)c(Oc3cccc(N(C)C)c3)cc2c1=O | – | 48% | – |
| 4.06% | O=C(NCCCc1ccccc1)c1cc2nc[nH]c(=O)c2cc1-c1cccc(C(F)(F)F)c1 | – | – | – |
| 37.6% | O=C(COCc1ccc(C(F)(F)F)cc1)Nc1cc2nc[nH]c(=O)c2cc1Oc1cccc(N2CCOCC2)c1 | – | – | – |
| 31.7% | COC(=O)Cn1cnc2cc(NC(=O)c3ccc(C(F)(F)F)cc3)c(Oc3cccc(N(C)C)c3)cc2c1=O | – | – | – |
| – | COC(=O)Cn1cnc2cc(NC(=O)COCc3ccccc3)c(Oc3cccc(N(C)C)c3)cc2c1=O | – | 47.6% | inhibition [4]: 35% |
| – | COC(=O)Cn1cnc2cc(NC(=O)COCc3ccc(C(F)(F)F)cc3)c(Oc3ccccc3)cc2c1=O | – | 50.2% | – |

| SMILES | inhibition [3] | IC50 [2] | inhibition ([3]; filed as antagonist) | also measured |
| --- | --- | --- | --- | --- |
| CN(C)c1cccc(Oc2cc3c(=O)[nH]cnc3cc2NC(=O)COCc2ccc(C#N)cc2)c1 | 30.4% | 9330 nM | – | inhibition [4]: 19.3% |
